Active and inactive are the calls of the source.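 The calls were made as follows: active = fitted absorbance curve falls past 35% inhibition at a dose no higher than twice the top tested dose; inconclusive = flat fit at 30 to 70% inhibition, or poor fit; inactive = the rest.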
System: not listed separately
Experiment: P. aeruginosa PAK growth delay with EDDHA – PAK strain, absorbance 405 nm, dry powder, dose response (AID 624107)
Conditions: P. aeruginosa PAK + EDDHA, pyoverdine absorbance 405 nm, 28 h; at 100 µM (top of the series)
Summary of the method: (§1)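 Assay system: Pseudomonas aeruginosa PAK wild-type strain, whole bacterial cells. Medium: succinate M9 medium at pH 7.0 with 2 µM EDDHA. Also added: iron chelator EDDHA at 2 µM in the medium. Doses: compound dose series from 100 µM down to 15 nM final. Incubation: compound exposure of 28 h at 30 °C, humidified.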

| SMILES | activity change, negative = inhibition |
| --- | --- |
| N#CC(c1ccc(F)cc1)c1cccc(Cl)n1 (stereo unspecified) | -39.4% (inactive) |
| CCCCC(C#N)c1ccc(Cl)cc1 (stereo unspecified) | -14% (inactive) |
| COCCNC(C#N)c1ccc(Cl)cc1 (stereo unspecified) | -17.9% (inactive) |
| CCCCC(c1ccc(Cl)cc1)c1nn[nH]n1 (stereo unspecified) | -16.3% (inactive) |
| COCCC(C#N)c1ccc(Cl)cc1 (stereo unspecified) | -7.69% (inactive) |
| CCCCC(C#N)c1ccccn1 (stereo unspecified) | 3.52% (inactive) |
| Clc1ccc(C(c2cccc(Cl)n2)c2nn[nH]n2)cc1 (stereo unspecified) | 14.5% (inactive) |
| N#CC(c1ccc(C(F)(F)F)c(Cl)n1)c1ccccc1OC(F)(F)F (stereo unspecified) | -22.7% (inactive) |
| COCCOCCC(C#N)c1ccc(Cl)cc1 (stereo unspecified) | 6.79% (inactive) |

System: P. aeruginosa PAK + EDDHA, pyoverdine absorbance 405 nm, 28 h
Experiment: as above
Conditions: not given
Summary of the method: as §1

| SMILES | AC35 |
| --- | --- |
| N#CC(c1ccc(Cl)cc1)c1cccc(C(F)(F)F)n1 (stereo unspecified) | 3.67 µM |
| N#CC(c1ccc(F)cc1)c1cccc(C(F)(F)F)n1 (stereo unspecified) | 9.8 µM |
| N#CC(c1ccc(Cl)cc1)c1cccc(Cl)n1 (stereo unspecified) | 11.8 µM |
| N#CC(c1cccc(Cl)n1)c1ccc(Cl)cc1F (stereo unspecified) | 5.28 µM |
| N#CC(c1cccc(C(F)(F)F)n1)c1ccc(Cl)cc1F (stereo unspecified) | 5.42 µM |
| CN(C)CCCC(C#N)c1ccc(Cl)cc1 (stereo unspecified) | > 100 µM (inactive) |
| N#CC(c1ccc(Cl)cc1)c1ncccc1Cl (stereo unspecified) | 22 µM |

From PubChem BioAssay AID624107 (Broad Institute, 2012)
